Experiments:
Beta-secretase 1 [1] = target: T1, Beta-secretase 1 (Homo sapiens, UniProt P56817); assay: Inhibition of human BACE1 expressed in recombinant baculovirus-infected insect cells using rhodamine conjugated APP-based EVNLDAEFK as substrate at 10 uM after 60 mins by FRET analysis
Procedure, shortened: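 Commercial BACE-1 FRET kit run per supplier protocol, with 3X BACE-1 enzyme (1U/ml) in 50mM sodium acetate buffer, pH 4.5. Compounds were made as 10mM DMSO stocks and diluted in buffer to a final 10µM. After 60 min incubation, fluorescence was read with excitation at 545 nm. Percent inhibition is given as mean ± S.D. of triplicate independent experiments.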

Beta-secretase 1 [2] = target: T1, Beta-secretase 1; assay: Inhibition of human BACE1 expressed in recombinant baculovirus-infected insect cells using rhodamine conjugated APP-based EVNLDAEFK as substrate after 60 mins by FRET analysis
Procedure, shortened: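 FRET cleavage assay from a commercial BACE-1 kit, following supplier protocol. It used 3X BACE-1 enzyme (1U/ml) in 50mM sodium acetate buffer, pH 4.5. Test compounds were prepared as 10mM DMSO stocks and diluted with buffer. After 60 min incubation, fluorescence was read at 545 nm excitation.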

T1 sequence (P56817 whole entry): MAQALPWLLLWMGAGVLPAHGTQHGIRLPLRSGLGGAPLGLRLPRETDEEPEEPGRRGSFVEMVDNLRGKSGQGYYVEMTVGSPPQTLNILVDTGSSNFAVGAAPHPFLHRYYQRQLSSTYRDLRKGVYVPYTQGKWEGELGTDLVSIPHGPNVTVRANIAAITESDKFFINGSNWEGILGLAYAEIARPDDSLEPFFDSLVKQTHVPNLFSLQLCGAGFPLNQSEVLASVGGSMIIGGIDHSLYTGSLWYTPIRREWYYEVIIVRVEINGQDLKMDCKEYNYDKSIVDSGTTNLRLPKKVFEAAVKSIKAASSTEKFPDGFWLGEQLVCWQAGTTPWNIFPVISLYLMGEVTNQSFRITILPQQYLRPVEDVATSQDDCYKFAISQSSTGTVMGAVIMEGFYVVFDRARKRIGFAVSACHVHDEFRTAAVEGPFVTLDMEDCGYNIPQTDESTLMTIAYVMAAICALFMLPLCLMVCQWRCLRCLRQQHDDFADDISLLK

Compound | inhibition (Beta-secretase 1 [1]) [%] | IC50 (Beta-secretase 1 [2]) [µM]
CC(=O)Nc1ccc(S(=O)(=O)NCC(=O)Nc2cccc(Cl)c2)cc1 | 52.9 | –
Cc1ccc(S(=O)(=O)NCC(=O)Nc2ccc(Cl)cc2)cc1 | 25.3 | –
CC(=O)Nc1ccc(S(=O)(=O)NCC(=O)Nc2ccc(C)cc2C)cc1 | 61.9 | 7.9
CC(=O)Nc1ccc(S(=O)(=O)NCC(=O)Nc2ccccc2)cc1 | 28.9 | –
O=C(CNS(=O)(=O)c1ccc([N+](=O)[O-])cc1)Nc1ccc(Cl)cc1 | 9.89 | –
O=C(CNS(=O)(=O)c1ccccc1)Nc1cccc(Cl)c1 | 4.83 | –
Cc1ccc(S(=O)(=O)NCC(=O)Nc2cccc(Cl)c2)cc1 | 31.8 | –
Cc1ccc(NC(=O)CNS(=O)(=O)c2ccccc2[N+](=O)[O-])c(C)c1 | 21.6 | –
COc1ccc(S(=O)(=O)NCC(=O)Nc2cccc(Cl)c2)cc1 | 38.3 | –
O=C(CNS(=O)(=O)c1ccccc1)Nc1ccc(Cl)cc1 | 5.09 | –
O=C(CNS(=O)(=O)c1ccc(Cl)cc1)Nc1cccc(Cl)c1 | 48.6 | –
Cc1ccc(NC(=O)CNS(=O)(=O)c2ccc(Cl)cc2)c(C)c1 | 35.9 | –
Cc1ccc(NC(=O)CNS(=O)(=O)c2ccccc2)c(C)c1 | 5.38 | –
O=C(CNS(=O)(=O)c1ccccc1[N+](=O)[O-])Nc1ccc(Cl)cc1 | 18.5 | –
O=C(CNS(=O)(=O)c1cccc([N+](=O)[O-])c1)Nc1cccc(Cl)c1 | 42.1 | –
Cc1ccc(NC(=O)CNS(=O)(=O)c2ccc([N+](=O)[O-])cc2)c(C)c1 | 9.49 | –
O=C(CNS(=O)(=O)c1cccc([N+](=O)[O-])c1)Nc1ccccc1 | 42 | –

Compound | inhibition (Beta-secretase 1 [1]) [%] | IC50 (Beta-secretase 1 [2]) [µM]
Cc1ccc(S(=O)(=O)NCC(=O)Nc2ccc(C)cc2C)cc1 | 35 | –
O=C(CNS(=O)(=O)c1ccc(Cl)cc1)Nc1ccccc1 | 22.8 | –
O=C(CNS(=O)(=O)c1cccc([N+](=O)[O-])c1)Nc1ccc(Cl)cc1 | 29.5 | –
O=C(CNS(=O)(=O)c1ccc([N+](=O)[O-])cc1)Nc1ccccc1 | 5.03 | –
Cc1ccccc1S(=O)(=O)NCC(=O)Nc1ccccc1 | 18.5 | –
O=C(CNS(=O)(=O)c1ccccc1[N+](=O)[O-])Nc1ccccc1 | 14.9 | –
O=C(CNS(=O)(=O)c1ccc([N+](=O)[O-])cc1)Nc1cccc(Cl)c1 | 17 | –
COc1ccc(S(=O)(=O)NCC(=O)Nc2ccc(C)cc2C)cc1 | 28.4 | –
O=C(CNS(=O)(=O)c1ccccc1)Nc1ccccc1 | 8.72 | –
COc1ccc(S(=O)(=O)NCC(=O)Nc2ccccc2)cc1 | 28.6 | –
Cc1ccc(NC(=O)CNS(=O)(=O)c2cccc([N+](=O)[O-])c2)c(C)c1 | 41 | –
O=C(CNS(=O)(=O)c1ccc(Cl)cc1)Nc1ccc(Cl)cc1 | 34.8 | –
O=C(CNS(=O)(=O)c1ccccc1[N+](=O)[O-])Nc1cccc(Cl)c1 | 17.5 | –
COc1ccc(S(=O)(=O)NCC(=O)Nc2ccc(Cl)cc2)cc1 | 35.1 | –
CC(=O)Nc1ccc(S(=O)(=O)NCC(=O)Nc2ccc(Cl)cc2)cc1 | 37.1 | –
Cc1ccc(S(=O)(=O)NCC(=O)Nc2ccccc2)cc1 | 21.9 | –

From ChEMBL document CHEMBL3792298, “Design, synthesis and in vitro evaluation studies of sulfonyl-amino-acetamides as small molecule BACE-1 inhibitors” (Bioorg Med Chem, 2016)
